Laboratory results taken from ChEMBL document CHEMBL1151705, “Novel azalides derived from 16-membered macrolides. Part II: Isolation of the linear 9-formylcarboxylic acid and its sequential macrocyclization with an amino alcohol or an azidoamine” (2008).
Values after ≈ are worked out from the molar mass of the structure shown.

What was measured:
Format in all cases: functional
Streptococcus pneumoniae [1] = assay: Antimicrobial activity against drug-susceptible Streptococcus pneumoniae 2 after 20 hrs by agar dilution method
Summary of the method: (§1)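 Streptococci, H. influenzae and M. catarrhalis were precultured on blood agar plates. Suspensions of about 10⁶ CFU/ml were inoculated onto sensitivity disk agar supplemented with 5% horse blood and incubated at 37 °C for 20 h. MIC was read as the lowest drug concentration with no visible growth.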

Streptococcus pneumoniae [2] = assay: Antimicrobial activity against Streptococcus pneumoniae 9 expressing mefA after 20 hrs by agar dilution method; summary of the method: as §1
Haemophilus influenzae [3] = assay: Antimicrobial activity against drug-susceptible Haemophilus influenzae 2 after 20 hrs by agar dilution method; summary of the method: as §1
Staphylococcus aureus [4] = assay: Antimicrobial activity against drug-susceptible Staphylococcus aureus 3 after 20 hrs by agar dilution method
Summary of the method: (§2)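 Agar dilution MIC. S. aureus seed culture was grown in sensitivity test broth. Cell suspension (about 10⁶ CFU/ml) was inoculated onto sensitivity disk agar with 5% horse blood and incubated at 37 °C for 20 h. MIC was the lowest drug concentration that prevented visible growth.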

Haemophilus influenzae [5] = assay: Antimicrobial activity against drug-susceptible Haemophilus influenzae 4 after 20 hrs by agar dilution method; summary of the method: as §1
Haemophilus influenzae [6] = assay: Antimicrobial activity against drug-susceptible Haemophilus influenzae 1 after 20 hrs by agar dilution method; summary of the method: as §1
Haemophilus influenzae [7] = assay: Antimicrobial activity against drug-susceptible Haemophilus influenzae 3 after 20 hrs by agar dilution method; summary of the method: as §1
Streptococcus pneumoniae [8] = assay: Antimicrobial activity against Streptococcus pneumoniae 7 expressing inducible ermB after 20 hrs by agar dilution method; summary of the method: as §1
Moraxella catarrhalis [9] = assay: Antimicrobial activity against drug-susceptible Moraxella catarrhalis 1 after 20 hrs by agar dilution method; summary of the method: as §1
Staphylococcus aureus [10] = assay: Antimicrobial activity against drug-susceptible Staphylococcus aureus 209P JC-1 after 20 hrs by agar dilution method; summary of the method: as §2
Moraxella catarrhalis [11] = assay: Antimicrobial activity against drug-susceptible Moraxella catarrhalis 2 after 20 hrs by agar dilution method; summary of the method: as §1
Streptococcus pneumoniae [12] = assay: Antimicrobial activity against drug-susceptible Streptococcus pneumoniae 3 after 20 hrs by agar dilution method; summary of the method: as §1
Streptococcus pneumoniae [13] = assay: Antimicrobial activity against Streptococcus pneumoniae 10 expressing mefA after 20 hrs by agar dilution method; summary of the method: as §1
Streptococcus pneumoniae [14] = assay: Antimicrobial activity against Streptococcus pneumoniae 8 expressing inducible ermB after 20 hrs by agar dilution method; summary of the method: as §1
Streptococcus pneumoniae [15] = assay: Antimicrobial activity against drug-susceptible Streptococcus pneumoniae DP1 Type1 after 20 hrs by agar dilution method; summary of the method: as §1
Staphylococcus aureus [16] = assay: Antimicrobial activity against drug-susceptible Staphylococcus aureus 2 after 20 hrs by agar dilution method; summary of the method: as §2
Streptococcus pyogenes [17] = assay: Antimicrobial activity against Streptococcus pyogenes 3 expressing mefA after 20 hrs by agar dilution method; summary of the method: as §1
Streptococcus pyogenes [18] = assay: Antimicrobial activity against drug-susceptible Streptococcus pyogenes 1 after 20 hrs by agar dilution method; summary of the method: as §1
Streptococcus pneumoniae [19] = assay: Antimicrobial activity against Streptococcus pneumoniae 6 constitutively expressing ermB after 20 hrs by agar dilution method; conditions: Streptococcus pneumoniae, 20 h; read-out: MIC; summary of the method: as §1
Streptococcus pyogenes [20] = assay: Antimicrobial activity against Streptococcus pyogenes 2 constitutively expressing ermB after 20 hrs by agar dilution method; summary of the method: as §1
Streptococcus pneumoniae [21] = assay: Antimicrobial activity against Streptococcus pneumoniae 4 constitutively expressing ermB after 20 hrs by agar dilution method; conditions: Streptococcus pneumoniae, 20 h; read-out: MIC; summary of the method: as §1
Staphylococcus aureus [22] = assay: Antimicrobial activity against Staphylococcus aureus 4 constitutively expressing ermA after 20 hrs by agar dilution method; summary of the method: as §2
Staphylococcus aureus [23] = assay: Antimicrobial activity against Staphylococcus aureus 5 expressing inducible ermB after 20 hrs by agar dilution method; conditions: Staphylococcus aureus, 20 h; read-out: MIC; summary of the method: as §2
Streptococcus pneumoniae [24] = assay: Antimicrobial activity against Streptococcus pneumoniae 5 constitutively expressing ermB/mefA after 20 hrs by agar dilution method; conditions: Streptococcus pneumoniae, 20 h; read-out: MIC; summary of the method: as §1
Staphylococcus aureus [25] = assay: Antimicrobial activity against Staphylococcus aureus 6 expressing inducible ermB after 20 hrs by agar dilution method; summary of the method: as §2
[26] = Streptococcus pneumoniae, 20 h, read-out: MIC
[27] = Staphylococcus aureus, 20 h, read-out: MIC
[28] = Haemophilus influenzae, 20 h, read-out: MIC
[29] = Moraxella catarrhalis, 20 h, read-out: MIC
[30] = Staphylococcus aureus, 209P, 20 h, read-out: MIC
[31] = Streptococcus pyogenes, 20 h, read-out: MIC

Row | MIC (Streptococcus pneumoniae [8]) [µg/mL] | MIC (Streptococcus pneumoniae [1]; [26]) [µg/mL] | MIC (Streptococcus pneumoniae [2]; [26]) [µg/mL] | MIC (Staphylococcus aureus [4]; [27]) [µg/mL] | MIC (Streptococcus pneumoniae [19]) [µg/mL] | MIC (Haemophilus influenzae [5]; [28]) [µg/mL] | MIC (Haemophilus influenzae [6]; [28]) [µg/mL] | MIC (Streptococcus pyogenes [20]) [µg/mL] | MIC (Haemophilus influenzae [7]; [28]) [µg/mL] | MIC (Moraxella catarrhalis [9]; [29]) [µg/mL] | MIC (Staphylococcus aureus [10]; [30]) [µg/mL] | MIC (Staphylococcus aureus [22]) [µg/mL] | MIC (Staphylococcus aureus [23]) [µg/mL] | MIC (Moraxella catarrhalis [11]; [29]) [µg/mL] | MIC (Streptococcus pneumoniae [13]; [26]) [µg/mL] | MIC (Streptococcus pneumoniae [15]; [26]) [µg/mL] | MIC (Staphylococcus aureus [16]; [27]) [µg/mL] | MIC (Streptococcus pneumoniae [24]) [µg/mL] | MIC (Streptococcus pyogenes [17]; [31]) [µg/mL] | MIC (Staphylococcus aureus [25]) [µg/mL] | SMILES | also measured
1 | 8 (≈ 8.22 µM) | – | – | – | – | – | – | – | – | – | – | – | – | – | – | – | – | – | – | – | CCOC(=O)[C@H]1[C@H](C)O[C@@H](O[C@H]2[C@H](N(C)C)[C@@H](O)[C@H](O[C@H]3[C@@H](CC=O)C[C@@H](C)[C@@H](O)CN(C)CCC(CCCc4cnc5ccccc5c4)NC(=O)C[C@@H](OC(=O)CC)[C@@H]3OC)O[C@@H]2C)C[C@@]1(C)O (stereo in doubt) | MIC (Streptococcus pneumoniae [1]): 0.06 µg/mL (≈ 0.0617 µM); MIC (Streptococcus pneumoniae [2]): 0.06 µg/mL (≈ 0.0617 µM); MIC (Haemophilus influenzae [3]): 2 µg/mL (≈ 2.06 µM); MIC (Staphylococcus aureus [4]): 0.5 µg/mL (≈ 0.514 µM); MIC (Haemophilus influenzae [5]): 16 µg/mL (≈ 16.4 µM); MIC (Haemophilus influenzae [6]): 32 µg/mL (≈ 32.9 µM); MIC (Haemophilus influenzae [7]): 8 µg/mL (≈ 8.22 µM); MIC (Moraxella catarrhalis [9]): 8 µg/mL (≈ 8.22 µM); MIC (Staphylococcus aureus [10]): 1 µg/mL (≈ 1.03 µM); MIC (Moraxella catarrhalis [11]): 4 µg/mL (≈ 4.11 µM); MIC (Streptococcus pneumoniae [12]): 0.06 µg/mL (≈ 0.0617 µM); MIC (Streptococcus pneumoniae [13]): 0.06 µg/mL (≈ 0.0617 µM); MIC (Streptococcus pneumoniae [14]): 8 µg/mL (≈ 8.22 µM); MIC (Streptococcus pneumoniae [15]): 0.03 µg/mL (≈ 0.0308 µM); MIC (Staphylococcus aureus [16]): 2 µg/mL (≈ 2.06 µM); MIC (Streptococcus pyogenes [17]): 1 µg/mL (≈ 1.03 µM); MIC (Streptococcus pyogenes [18]): 0.25 µg/mL (≈ 0.257 µM)
2 | 8 (≈ 8.11 µM) | 0.03 (≈ 0.0304 µM) | 0.03 (≈ 0.0304 µM) | 0.13 (≈ 0.132 µM) | > 128 | 8 (≈ 8.11 µM) | 16 (≈ 16.2 µM) | > 128 | 8 (≈ 8.11 µM) | 1 (≈ 1.01 µM) | 0.13 (≈ 0.132 µM) | > 128 | 0.13 (≈ 0.132 µM) | 1 (≈ 1.01 µM) | 0.03 (≈ 0.0304 µM) | 0.015 (≈ 0.0152 µM) | 0.5 (≈ 0.507 µM) | > 128 | 0.13 (≈ 0.132 µM) | 0.25 (≈ 0.253 µM) | CCOC(=O)[C@H]1[C@H](C)O[C@@H](O[C@H]2[C@H](N(C)C)[C@@H](O)[C@H](O[C@H]3[C@@H](CC=O)C[C@@H](C)[C@@H](O)CN(C)CC(/C=C/Cc4ccnc5ccccc45)CCOC(=O)C[C@@H](OC(=O)CC)[C@@H]3OC)O[C@@H]2C)C[C@@]1(C)O (stereo in doubt; form 1) | MIC (Streptococcus pneumoniae [21]): > 128 µg/mL; MIC (Streptococcus pneumoniae [12]; [26]): 0.03 µg/mL (≈ 0.0304 µM); MIC (Streptococcus pneumoniae [14]): 8 µg/mL (≈ 8.11 µM); MIC (Streptococcus pyogenes [18]): 0.03 µg/mL (≈ 0.0304 µM)
3 | – | 0.5 (≈ 0.557 µM) | 0.5 (≈ 0.557 µM) | 0.5 (≈ 0.557 µM) | > 128 | 16 (≈ 17.8 µM) | 64 (≈ 71.3 µM) | > 128 | 32 (≈ 35.6 µM) | 1 (≈ 1.11 µM) | 0.5 (≈ 0.557 µM) | > 128 | 0.5 (≈ 0.557 µM) | 2 (≈ 2.23 µM) | 0.5 (≈ 0.557 µM) | 0.25 (≈ 0.278 µM) | 1 (≈ 1.11 µM) | > 128 | 0.5 (≈ 0.557 µM) | 1 (≈ 1.11 µM) | CCC(=O)O[C@@H]1CC(=O)O[C@H](C)C/C=C/C=C/[C@H](OC(C)=O)[C@H](C)C[C@H](CC=O)[C@H](O[C@@H]2O[C@H](C)[C@@H](O[C@H]3C[C@@](C)(OC(C)=O)[C@@H](OC(=O)CC)[C@H](C)O3)[C@H](N(C)C)[C@H]2O)[C@H]1OC [MIOCAMYCIN] | MIC (Haemophilus influenzae [3]; [28]): 2 µg/mL (≈ 2.23 µM); MIC (Streptococcus pneumoniae [8]; [26]): 64 µg/mL (≈ 71.3 µM); MIC (Streptococcus pneumoniae [14]; [26]): 128 µg/mL (≈ 143 µM); MIC (Streptococcus pyogenes [18]; [31]): 0.25 µg/mL (≈ 0.278 µM)
4 | – | 1 (≈ 0.994 µM) | 1 (≈ 0.994 µM) | 2 (≈ 1.99 µM) | > 128 | 16 (≈ 15.9 µM) | > 128 | > 128 | 16 (≈ 15.9 µM) | 1 (≈ 0.994 µM) | 1 (≈ 0.994 µM) | > 128 | 1 (≈ 0.994 µM) | 1 (≈ 0.994 µM) | 1 (≈ 0.994 µM) | 0.5 (≈ 0.497 µM) | 4 (≈ 3.98 µM) | > 128 | 1 (≈ 0.994 µM) | 2 (≈ 1.99 µM) | CCOC(=O)[C@H]1[C@H](C)O[C@@H](O[C@H]2[C@H](N(C)C)[C@@H](O)[C@H](O[C@H]3[C@@H](CC=O)C[C@@H](C)[C@@H](OC(C)=O)CN(CCCCc4ccccc4)C[C@@H](C)NC(=O)C[C@@H](OC(=O)CC)[C@@H]3OC)O[C@@H]2C)C[C@@]1(C)OC(C)=O | MIC (Haemophilus influenzae [3]; [28]): 4 µg/mL (≈ 3.98 µM); MIC (Streptococcus pneumoniae [8]; [26]): 32 µg/mL (≈ 31.8 µM); MIC (Streptococcus pneumoniae [14]; [26]): 32 µg/mL (≈ 31.8 µM); MIC (Streptococcus pyogenes [18]; [31]): 0.5 µg/mL (≈ 0.497 µM)
